STAT1 act: STAT1 signaling activators, primary screen, cell-based, HTS, luciferase reporter | activation (% of control), % at 5.5 µM | NIH 3T3 STAT1-luciferase reporter, IFN-gamma, luminescence; 100% = IFN-gamma alone, no compound | AID 932, 2007 | actives 2.6% (n = 200,000);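 active = activation above the screen-wide mean activation plus 3 SD, cut at about 130% in these data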;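 note: raw ratio to IFN-gamma control signal so 100% means no change and 0% no light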
APP 5'UTR act: activators of APP 5'UTR luciferase reporter, primary screen, SH-SY5Y cells; SH-SY5Y APP 5'UTR luciferase reporter, luminescence; zero percent = DMSO vehicle wells; activation, % at 2 µM; actives 1% (n = 190,000);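 active = activation above a set limit, based on mean plus 3 SD of controls, cut at about 140% in these data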
p97 inhibitor: inhibitors of human p97 ATPase, primary screen, biochemical; actives 0.42% (n = 220,000); recombinant p97 ATPase, Kinase-Glo ATP luminescence, 3 h; inhibition, % at 8 µM; Transitional endoplasmic reticulum ATPase (Homo sapiens), P55072; AID 1481, 2009; in the data active = inhibition above about 15%;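 note: 0% = DMSO vehicle and 100% = wells lacking enzyme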
Target sequence (P55072 whole entry, looked up): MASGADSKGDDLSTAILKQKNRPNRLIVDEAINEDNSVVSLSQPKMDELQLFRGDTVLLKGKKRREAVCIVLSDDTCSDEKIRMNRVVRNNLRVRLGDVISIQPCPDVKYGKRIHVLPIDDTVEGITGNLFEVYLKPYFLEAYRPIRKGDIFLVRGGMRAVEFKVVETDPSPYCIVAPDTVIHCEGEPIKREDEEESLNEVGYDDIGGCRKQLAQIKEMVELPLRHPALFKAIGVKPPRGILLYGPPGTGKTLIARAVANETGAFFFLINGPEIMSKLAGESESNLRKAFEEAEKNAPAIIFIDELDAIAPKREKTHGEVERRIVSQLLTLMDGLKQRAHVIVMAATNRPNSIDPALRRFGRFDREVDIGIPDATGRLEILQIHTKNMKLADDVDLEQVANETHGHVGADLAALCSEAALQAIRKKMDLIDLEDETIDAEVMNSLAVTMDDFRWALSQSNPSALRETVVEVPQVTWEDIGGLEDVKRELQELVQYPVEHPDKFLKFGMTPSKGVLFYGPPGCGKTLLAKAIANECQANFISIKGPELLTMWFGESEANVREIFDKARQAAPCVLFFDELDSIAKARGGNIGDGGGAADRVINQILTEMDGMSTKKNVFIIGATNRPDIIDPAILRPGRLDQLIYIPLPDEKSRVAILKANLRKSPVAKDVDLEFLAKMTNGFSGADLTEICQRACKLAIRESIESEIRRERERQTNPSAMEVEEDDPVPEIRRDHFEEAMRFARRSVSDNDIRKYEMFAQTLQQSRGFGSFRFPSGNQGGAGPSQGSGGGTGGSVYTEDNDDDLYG
NF-kB neuron act: activators of NF-kB expression in neurons, primary screen, cell-based, HTS; fold change at 12.5 µM; AID 1239, 2008; actives 1.6% (n = 190,000); human neuronal cells, NF-kB reporter expression; stronger effect = higher value; in the data active = fold change above about 3.3
Mdm2 ligase inh: MDM2-luciferase reporter signal enhancers, primary screen, MDM2 E3 ligase inhibitor project, cell-based, luminescence, 1536-well. signal enhancement, % at 5 µM. cell-based MDM2 ubiquitination luciferase reporter, 2 h; 0 = plate control, 100 = twice control, blank-subtracted. actives 0.11% (n = 210,000). E3 ubiquitin-protein ligase Mdm2 (Homo sapiens), Q00987;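 active = signal enhancement of 30% or more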;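 note: luminescence tracks abundance of the self-degrading MDM2-luciferase fusion protein; higher signal means inhibition of MDM2 E3 ligase activity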
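Material: stable MDM2–luciferase fusion reporter cells / Quantity: 2000 cells/well / Dosing: single 5 µM compound dose, 0.2% final DMSO / Buffer or medium: DMEM / Schedule: 4 h cell settling then 2 h compound exposure, 37 °C / Detection: luminescence with SteadyLite reagent, 15 min at room temperature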
Wee1 degr inh: Wee1 degradation inhibitors, primary screen, cell-based, HeLa, Wee1K328M-luciferase, luminescence. Wee1-like protein kinase (Homo sapiens), P30291. actives 1.2% (n = 220,000). HeLa Luc-Wee1K328M stability; 100% = proteasome inhibitor MG132 effect. reporter increase, % at 5 µM;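 active = activation above the mean of all tested compounds plus 3 SD, set per screening run, cut at about 8.8% in these data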;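 note: cells exposed to compound for 20 h before luminescence read; 0% = DMSO alone and 100% = MG132 at 30 µM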
The depositor's hits bear a star. Most compounds without a hit are left out; they make up all but 4.6% or so of the library.

Screening CCN(CC)C(=S)SCC(=O)c1ccccc1 returned STAT1 act 130*, APP 5'UTR act 51, p97 inhibitor 1, NF-kB neuron act 1.2, Mdm2 ligase inh -8 and Wee1 degr inh 2.
For Cc1cc(C)c2c(N)c(C(=O)N/N=C/c3ccccc3)sc2n1 the results were p97 inhibitor 7, Mdm2 ligase inh -13 and Wee1 degr inh 4.
Screening CN1CCN(C(=O)C2=C[C@@H](c3ccc(Br)cc3)C[C@@H](OCc3ccc(CO)cc3)O2)CC1 returned STAT1 act 96, APP 5'UTR act 22, p97 inhibitor 1, NF-kB neuron act 1 and Wee1 degr inh 9.8*.
COc1ccc(/C=C/C(=O)c2ccoc2)cc1 was read as STAT1 act 103, APP 5'UTR act 4, p97 inhibitor -2, NF-kB neuron act 1.8, Mdm2 ligase inh -12 and Wee1 degr inh 13*.
`COc1ccc(/C=C/C(=O)OCCCN(C)C)cc1` gave STAT1 act 104, APP 5'UTR act -1, p97 inhibitor 5, NF-kB neuron act 1, Mdm2 ligase inh -12 and Wee1 degr inh 0.
Screening Cc1nc2sccn2c(=O)c1Br returned STAT1 act 98, APP 5'UTR act 4, p97 inhibitor -4, NF-kB neuron act 0.98, Mdm2 ligase inh -9 and Wee1 degr inh -1.
Screening CCOC(=O)N1CCN(C2OC(=O)c3ccccc32)CC1 (stereo not drawn) returned STAT1 act 98, APP 5'UTR act 1, p97 inhibitor 4, NF-kB neuron act 1.1, Mdm2 ligase inh -6 and Wee1 degr inh 9.7*.
`CC(=O)N(c1ccccc1)c1nnc(-c2cnc(C)cn2)s1` gave STAT1 act 127, APP 5'UTR act 137*, p97 inhibitor 1, NF-kB neuron act 3.5*, Mdm2 ligase inh -2 and Wee1 degr inh 6.
Cc1ccc(C(=O)Nc2cc3c(cc2Cl)OCCCO3)cc1 was read as STAT1 act 155*, APP 5'UTR act 118, p97 inhibitor 4, NF-kB neuron act 4.1*, Mdm2 ligase inh -58 and Wee1 degr inh 1.
`Cc1cccnc1NC(=S)Nc1ccc(F)cc1F` gave STAT1 act 124, APP 5'UTR act 1, p97 inhibitor 0, NF-kB neuron act 1.7, Mdm2 ligase inh -8 and Wee1 degr inh -1.
Screening O=C1CCCC/C1=C/Nc1ccc(C(=O)O)cc1 returned STAT1 act 100, p97 inhibitor 0, NF-kB neuron act 1.3, Mdm2 ligase inh -15 and Wee1 degr inh 0.
N/C(=N\OC(=O)c1ccc(Br)o1)c1cccnc1 was read as STAT1 act 131*, APP 5'UTR act 36, p97 inhibitor 2, NF-kB neuron act 1.7, Mdm2 ligase inh 19 and Wee1 degr inh 0.
For Cc1ccc(N(CC(=O)NCCc2ccc(F)cc2)S(=O)(=O)c2ccc(Cl)c([N+](=O)[O-])c2)c(C)c1 the results were STAT1 act 97, APP 5'UTR act -2, p97 inhibitor -4, NF-kB neuron act 0.98, Mdm2 ligase inh -10 and Wee1 degr inh -1.
Screening O=C(Cc1cccs1)Nc1nnc(SCc2ccc(C(F)(F)F)cc2)s1 returned STAT1 act 93, APP 5'UTR act -1, p97 inhibitor 3, NF-kB neuron act 1.2, Mdm2 ligase inh -13 and Wee1 degr inh 0.
Screening COc1ccccc1C(=O)Nc1ccc(Br)cc1C returned STAT1 act 125, APP 5'UTR act 43, p97 inhibitor 0, NF-kB neuron act 1.8, Mdm2 ligase inh -12 and Wee1 degr inh 3.
O=C(c1ccccc1)c1ccc2c(c1)OCCOCCOCCOCCO2 was read as p97 inhibitor 8, Mdm2 ligase inh -5 and Wee1 degr inh -2.
Cc1oc(-c2cc3c(cc2Cl)OCO3)nc1CN1CCCC1c1ccc(F)cc1 (stereo not drawn) was read as STAT1 act 92, APP 5'UTR act 7, p97 inhibitor 1, NF-kB neuron act 0.81, Mdm2 ligase inh -5 and Wee1 degr inh -1.
For CC(Cc1ccccc1)NC(=S)CN1CCCC1=S (stereo not drawn) the results were p97 inhibitor 0, Mdm2 ligase inh -22 and Wee1 degr inh 2.
For O=C(CNC1CCCCCC1)Nc1ccccc1N1CCCCC1 the results were STAT1 act 111, APP 5'UTR act -11, p97 inhibitor -4, NF-kB neuron act 0.94, Mdm2 ligase inh -7 and Wee1 degr inh 8.9*.
`C(=C\c1ccc2ccccc2n1)/c1ccccc1` gave APP 5'UTR act 176*, p97 inhibitor -9 and Wee1 degr inh 2.
O=C(Nc1ccc(Cl)cc1)Nc1ccccc1C(=O)O was read as STAT1 act 77, APP 5'UTR act 119, p97 inhibitor 2, NF-kB neuron act 4.5*, Mdm2 ligase inh -71 and Wee1 degr inh -2.
`O=c1[nH]c2cc(NCCO)c([N+](=O)[O-])cc2[nH]1` gave STAT1 act 102, APP 5'UTR act -5, p97 inhibitor 3, NF-kB neuron act 0.96, Mdm2 ligase inh -6 and Wee1 degr inh 3.
Screening O=C(CCS(=O)(=O)c1ccc(Cl)cc1)Nc1ccc(N2CCOCC2)cc1 returned p97 inhibitor 0, Mdm2 ligase inh -10 and Wee1 degr inh 0.
Screening O=C(Cn1cnc2ccccc2c1=O)c1ccc2ccccc2c1 returned STAT1 act 120, APP 5'UTR act 1, p97 inhibitor -2, NF-kB neuron act 2.5, Mdm2 ligase inh -6 and Wee1 degr inh 0.
Screening CCc1ccc(C(=O)N/N=C/c2ccc(Cl)cc2Cl)nc1 returned STAT1 act 103, APP 5'UTR act -2, p97 inhibitor -2, NF-kB neuron act 1.1, Mdm2 ligase inh -6 and Wee1 degr inh 3.
`CCOC(=O)c1c(-c2ccccc2)nc2ccc(C)cn12` gave STAT1 act 138*, APP 5'UTR act 66, p97 inhibitor -5, NF-kB neuron act 2.2, Mdm2 ligase inh -27 and Wee1 degr inh 4.

From PubChem BioAssay
